Bioassay records deposited in PubChem BioAssay by several laboratories.
Only some compounds are listed: those with a hit (about 3.3% of all), similar ones and a draw of the others.
HTR2A ag: mouse Htr2a agonists via beta-arrestin recruitment, primary screen, cell-based, luminescence. 5-hydroxytryptamine receptor 2A (Mus musculus), P35363. CHO-K1 mHTR2A beta-arrestin complementation; percent of 30 µM serotonin response. activation, % at 7.6 µM. hit rate 0.66% among 360,000;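 active = activation above a run cutoff, the mean activation of all tested compounds plus 3 SD, cut at about 14% in these data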
Target sequence (P35363 whole entry, looked up): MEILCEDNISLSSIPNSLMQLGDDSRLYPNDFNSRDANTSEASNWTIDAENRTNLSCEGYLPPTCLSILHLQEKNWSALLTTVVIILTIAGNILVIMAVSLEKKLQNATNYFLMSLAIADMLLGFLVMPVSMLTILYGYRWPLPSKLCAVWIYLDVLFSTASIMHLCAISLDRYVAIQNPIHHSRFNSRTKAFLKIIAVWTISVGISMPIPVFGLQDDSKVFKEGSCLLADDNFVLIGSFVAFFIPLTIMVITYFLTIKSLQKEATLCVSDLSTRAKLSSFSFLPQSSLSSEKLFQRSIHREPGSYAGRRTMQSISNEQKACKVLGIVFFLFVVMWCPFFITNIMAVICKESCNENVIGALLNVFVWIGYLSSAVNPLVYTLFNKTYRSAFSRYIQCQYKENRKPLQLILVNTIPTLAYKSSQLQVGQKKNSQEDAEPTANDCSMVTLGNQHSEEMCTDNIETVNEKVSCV
M18AAP inhibitor: PfM18AAP inhibitors, malaria aminopeptidase, primary screen, biochemical, QFRET, recombinant enzyme; M18 aspartyl aminopeptidase (Plasmodium falciparum 3D7); H-Glu-NHMec fluorogenic cleavage; inhibition, % at 7.35 µM; hit rate 1.2% among 290,000;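 active = inhibition above the campaign mean inhibition over all tested compounds plus 3 SD, cut at about 28% in these data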
Arrestin-AP2 inh: inhibitors of beta-arrestin/AP2 binding, primary screen, biochemical, GPCR trafficking, flow cytometry; beta-arrestin 1 C-terminal peptide binding to AP2 beta2-adaptin appendage (human); inhibition, % at 10 µM; hit rate 0.31% among 340,000; FITC-arrestin peptide / GST-AP2 beads; AP2 beta2 appendage carries R879A mutation; AID 504490, 2011;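 active = inhibition above a set limit, near 3 SD of compounds lacking own fluorescence, cut at about 54% in these data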
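test system = AP2 appendage R879A on GSH beads | buffer or medium = PBS plus Tween 20 (0.05%) and BSA (0.1%) | incubation = 12 min plus 1 h, RT | detection = bead flow cytometry, FITC channel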
sPLA2-III inh: human group III sPLA2 inhibitors, primary screen, biochemical, QFRET, BODIPY PC-A2 liposome substrate. AID 743126, 2013. inhibition, % at 12.2 µM. QFRET BODIPY PC-A2 liposome hydrolysis, fluorescence. hit rate 0.56% among 370,000;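 active = inhibition above mean plus 3 SD of compounds lying within the high and low control bounds, cut at about 19% in these data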
CendR NRP1 mod: modulators of CendR peptide binding to NRP-1, primary screen, biochemical, fluorescence polarization, uHTS. Neuropilin-1 (Homo sapiens), O14786. hit rate 0.85% among 360,000. FAM-RPARPAR peptide binding to NRP-1. inhibition, % at 25 µM. AID 602438, 2012;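 active = inhibition or corrected inhibition above about 18%, plus a signal ratio from 0.5 to 1.5, limit read from the data, passing the limit was not always enough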
Lipid droplet: inhibitors of hepatocyte lipid droplet formation, primary screen, imaging, high-throughput imaging, BODIPY stain; inhibition, % at 6.5 µM; AML12 mouse hepatocytes, oleate lipid droplets; hit rate 0.4% among 240,000; AID 1656, 2009;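 active = lipid droplet intensity inhibited by at least 50%, with more than 500 cells counted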
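Assay system: AML12 hepatocytes (mouse) / Also added: 100 µM oleic acid challenge / Times: overnight treatment with compound plus oleate / Detection: high-content imaging of BODIPY-stained droplets and DAPI nuclei / Evaluation: % inhibition of lipid droplet signal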
Large screens that a line does not name were inactive.

CCc1nc2nc(C)c(NS(=O)(=O)c3ccc(CC(C)C)cc3)c(=O)n2[nH]1	none
CCN(CC)c1ccc(NS(=O)(=O)c2ccc3c(c2)oc(=O)n3C)c(C)c1	M18AAP inhibitor 29 (no result: Lipid droplet)
CCc1ccc(Cn2c(=O)n(Cc3ccc(C(=O)NCCCOC)cc3)c(=O)c3ccccc32)cc1	none (no result: HTR2A ag, M18AAP inhibitor, Arrestin-AP2 inh, CendR NRP1 mod, Lipid droplet)
CCOC(=O)CC1(C)Sc2ccccc2N1S(=O)(=O)c1ccc(C)cc1 (stereo not drawn)	none (no result: M18AAP inhibitor, Arrestin-AP2 inh, Lipid droplet)
COc1cc(CNc2ccc3c(c2)CCC3)cc(OC)c1O	M18AAP inhibitor 38
CCOC(=O)CC[C@H](NC(=O)[C@@H]1CC=C[C@@H]2CCN(Cc3ccc(Cl)cc3)C(=O)[C@@H]21)C(=O)OCC	none (no result: HTR2A ag, M18AAP inhibitor, Arrestin-AP2 inh, CendR NRP1 mod, Lipid droplet)
O=C(NCCN1CCN(C(=O)c2cccc(OC(F)F)c2)CC1)c1cccc(OC(F)F)c1	CendR NRP1 mod 22 (no result: M18AAP inhibitor, Lipid droplet)
CCN(CC)C(=O)[C@H]1C[C@@H]2[C@H](C[C@@H](c3ccccc3)[C@H]1C)N(c1ccc(F)cc1)C(=O)N2C/C=C(\C)CCC=C(C)C	none (no result: HTR2A ag, M18AAP inhibitor, Arrestin-AP2 inh, CendR NRP1 mod, Lipid droplet)
Cc1ccccc1N=C(NO)c1nonc1N	M18AAP inhibitor 28.9
O=C(CSc1cccc2cccnc12)N/N=C/c1ccc(F)cc1	CendR NRP1 mod 36.5
COC/C=C/C1=CC2=CC(=O)C(C)(OC(=O)c3cnc4ccccc4n3)C(=O)C2=CN1CCCOC(C)C (stereo not drawn)	CendR NRP1 mod 43.5 (no result: M18AAP inhibitor, Lipid droplet)
Cc1cc(C(=O)N/N=C/C=C/c2ccc3c(c2)OCO3)n[nH]1	CendR NRP1 mod 27 (no result: Lipid droplet)
O=C(CN1CCN(Cc2ccccc2)CC1)Nc1ccc(N2CCOCC2)cc1	none
Cc1cccc(N2CSC3=C(C#N)C(c4ccc(C)o4)CC(=O)N3C2)c1 (stereo not drawn)	M18AAP inhibitor 33 (no result: HTR2A ag, Arrestin-AP2 inh, sPLA2-III inh, CendR NRP1 mod, Lipid droplet)
CC1(C)CC(=O)C2=C(C1)NC(=S)C(C#N)C21CCCCC1 (stereo not drawn)	M18AAP inhibitor 29
COC(=O)C(Cc1c[nH]c2ccccc12)NC(C)=O (stereo not drawn)	none
OC(c1ccccc1)(c1ccccc1)C1CCN(CCCNc2cccc(OC(F)(F)F)c2)CC1	none (no result: HTR2A ag, M18AAP inhibitor, Arrestin-AP2 inh, CendR NRP1 mod, Lipid droplet)
Clc1ccc2c(NCc3cccs3)ncnc2c1	none (no result: Lipid droplet)
CC(C)CC(N)c1csc(Nc2cnccn2)n1 (stereo not drawn)	none (no result: M18AAP inhibitor, Arrestin-AP2 inh, Lipid droplet)
CCOC(=O)C1(Cc2cccc(Cl)c2)CCCN(C(=O)c2ccnn2C)C1 (stereo not drawn)	none
Cc1ccc(S(=O)(=O)N2[C@@H](c3ccc(Cl)cc3)C(C(=O)OC(C)(C)C)=CC[C@H]2c2ccc(Cl)c(Cl)c2)cc1	CendR NRP1 mod 30 (no result: M18AAP inhibitor, Arrestin-AP2 inh, Lipid droplet)
Cc1ccc(-n2c(SCC(=O)Nc3ccccc3-c3ccccc3)nnc2-c2ccccc2)cc1	none (no result: HTR2A ag, M18AAP inhibitor, Arrestin-AP2 inh, CendR NRP1 mod, Lipid droplet)
O=C(Oc1cccc(C(=S)N2CCOCC2)c1)c1ccccc1	M18AAP inhibitor 28.5
C[C@@H]1CCCCO[C@@H](CN(C)Cc2ccc(Cl)c(Cl)c2)[C@@H](C)CN([C@H](C)CO)C(=O)c2cc(NC(=O)CCC(F)(F)F)ccc2O1	none (no result: M18AAP inhibitor, Arrestin-AP2 inh, Lipid droplet)
CC(=O)NC1=C(Nc2ccc(N(C)C)cc2)C(=O)c2ccccc2C1=O	M18AAP inhibitor 29
O=C(COc1cccc2ccccc12)NNC(=O)CSCCO	M18AAP inhibitor 31
Cc1ccccc1CN1C(=O)CS/C1=N/N=C/c1ccco1	CendR NRP1 mod 29
Cc1c(C(=O)N2CCN(Cc3ccc4c(c3)OCO4)CC2)sc2ncnc(N3CCN(c4ccccc4)CC3)c12	none
COc1ccc(-c2csc(C(O)c3ccc(F)c(F)c3)n2)cn1 (stereo not drawn)	CendR NRP1 mod 21 (no result: M18AAP inhibitor, Arrestin-AP2 inh, Lipid droplet)
CC(C(=O)Nc1cc([N+](=O)[O-])ccc1Cl)N1CCN(c2ccc(O)cc2)CC1 (stereo not drawn)	M18AAP inhibitor 29
Cc1csc(SC(C)C(=O)NCc2ccc3c(c2)OCO3)n1 (stereo not drawn)	CendR NRP1 mod 25.6
CCN1C(=O)[C@H]2[C@@H](c3ccc(-c4ccccc4)cc3)N3CCC[C@@]3(C(=O)OC)[C@H]2C1=O	none (no result: M18AAP inhibitor, Lipid droplet)
Oc1cc(O)cc(/C=C/c2ccc(O)c(O)c2)c1	none (no result: M18AAP inhibitor, Lipid droplet)
Cc1[nH]c(=S)[nH]c(=O)c1Cc1ccccc1	M18AAP inhibitor 30.6 (no result: Lipid droplet)
Cc1ccc(S(=O)(=O)NN=Cc2ccccc2Cl)cc1	none (no result: M18AAP inhibitor, Arrestin-AP2 inh, Lipid droplet)
